Drawing on ChEMBL document CHEMBL4028832, “Design and synthesis of 1,2,3-triazolo-phenanthrene hybrids as cytotoxic agents” (Bioorg Med Chem Lett, 2017), this text covers IC50 and Activity for 16 compounds.

The source made the active and inactive calls. The calls are words filed in the database; no cut-off is given here. Bounds are passed on as bounds.

One experiment has as its system HGC-27. Briefly: Cytotoxicity against human HGC27 cells after 48 hrs by MTT assay. The class given is functional, cell-based. The following applies: HGC-27, 48 h. The method in brief:
(§1)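 The human cancer lines and mouse 4T1 breast cells were treated with compound for 48 h and assessed by MTT assay. IC50 is the concentration giving 50% inhibition. 5-Fluorouracil served as the MTT standard.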

Another experiment has as its system MDA-MB-231. As to the kind of experiment: Cytotoxicity against human MDA-MB-231 cells after 48 hrs by MTT assay. The following applies: MDA-MB-231, 48 h. The format is functional, cell-based. The procedure, abridged: as §1
For the next experiment, the system named is PC-3. Briefly: Cytotoxicity against human PC3 cells after 48 hrs by MTT assay. The format is functional, cell-based. To be noted: PC-3, 48 h. The method in brief: as §1
(Formazan colour is commonly taken as a measure of viable cells.)

The subject of a further experiment is DU-145. Briefly: Cytotoxicity against human DU145 cells after 48 hrs by MTT assay. The following applies: DU-145, 48 h. The class given is functional, cell-based. The procedure, abridged:
as §1

For another experiment, the system named is HeLa. As to the kind of experiment: Cytotoxicity against human HeLa cells after 48 hrs by MTT assay. The class given is functional, cell-based. The procedure, abridged: as §1
A further experiment concerns A549. As to the kind of experiment: Cytotoxicity against human A549 cells after 48 hrs by MTT assay. The class given is functional, cell-based. To be noted: A549, 48 h. The procedure, abridged:
as §1

The subject of a further experiment is BT-549. Briefly: Cytotoxicity against human BT549 cells after 48 hrs by MTT assay. To be noted: BT-549, 48 h. The class given is functional, cell-based. The procedure, abridged: as §1
The subject of another experiment is MDA-MB-453. As to the kind of experiment: Cytotoxicity against human MDA-MB-453 cells after 48 hrs by MTT assay. The format is functional, cell-based. To be noted: MDA-MB-453, 48 h. The procedure, abridged: as §1
In a further experiment the test system is 4T1. As to the kind of experiment: Cytotoxicity against mouse 4T1 cells after 48 hrs by MTT assay. The class given is functional, cell-based. The following applies: 4T1, 48 h. The method in brief: as §1
For the next experiment, the species on record is Bos taurus. As to the kind of experiment: Binding affinity to calf thymus DNA assessed as increase in viscosity at 5 uM by Rolling-ball viscometric method.

One may read the IC50 as the concentration that gives 50% inhibition.

With `O=c1[nH]cc(F)c(=O)[nH]1` [FLUOROURACIL], the IC50 in the experiment with HGC-27 came out at 14.7 µM; in the experiment with MDA-MB-231, 4.33 µM; in the experiment with PC-3 it was 1.2 µM; in the experiment with DU-145, 2.18 µM; in the experiment with HeLa it was 1.86 µM; in the experiment on A549 it was 1.6 µM.

Consider `COc1cc2cc(Cn3cc(COc4ccc(OCc5ccccc5)cc4)nn3)c3cc(OC)c(OC)cc3c2cc1OC`, for which the IC50 in the experiment on BT-549 is 14.3 µM; in the experiment with HGC-27, 9.6 µM; in the experiment with MDA-MB-231, > 20 µM; with PC-3, > 20 µM; with DU-145, > 20 µM; in the experiment with MDA-MB-453 it was > 20 µM. Besides, the IC50 in the experiment on HeLa is 21.1 µM; in the experiment with 4T1 it was 9.3 µM; with A549, > 20 µM.

Regarding `COc1cc2cc(Cn3cc(CN4C(=O)c5ccccc5C4=O)nn3)c3cc(OC)c(OC)cc3c2cc1OC`, the half-maximal inhibitory concentration (IC50) with BT-549 was > 20 µM; in the experiment with HGC-27, 7.5 µM; with MDA-MB-231 it was 11.8 µM; with PC-3, 7.6 µM; in the experiment with DU-145 it was 2.6 µM; in the experiment on MDA-MB-453 it was > 20 µM. For the same compound, the IC50 in the experiment with HeLa was 12.6 µM; in the experiment with 4T1, 11.3 µM; in the experiment with A549, > 20 µM.

Consider `COc1cc2cc(Cn3cc(CN4CCCc5ccccc54)nn3)c3cc(OC)c(OC)cc3c2cc1OC`, for which the IC50 is > 20 µM in the experiment with BT-549; > 20 µM in the experiment with HGC-27; > 20 µM in the experiment with MDA-MB-231; 13.9 µM in the experiment on PC-3; > 20 µM with DU-145; > 20 µM with MDA-MB-453. Moreover, the IC50 with HeLa, in the experiment on 4T1 and in the experiment with A549 was > 20 µM in each case.

For `COc1cc2cc(Cn3cc(COc4cc(OC)c(OC)c(OC)c4)nn3)c3cc(OC)c(OC)cc3c2cc1OC`, the IC50 is > 20 µM in the experiment with BT-549; 14.8 µM in the experiment on HGC-27; 19.2 µM in the experiment on MDA-MB-231; > 20 µM in the experiment on PC-3; > 20 µM in the experiment on DU-145; > 20 µM in the experiment with MDA-MB-453. For the same compound, the IC50 in the experiment on HeLa, in the experiment with 4T1 and with A549 was > 20 µM throughout.

In the case of `COc1cc2cc(Cn3cc(COc4ccc(-c5ccccc5)cc4)nn3)c3cc(OC)c(OC)cc3c2cc1OC`, the half-maximal inhibitory concentration (IC50) with BT-549 is > 20 µM; with HGC-27, > 20 µM; in the experiment with MDA-MB-231 it was > 20 µM; in the experiment on PC-3 it was 12.5 µM; in the experiment with DU-145, > 20 µM; in the experiment on MDA-MB-453, > 20 µM. The IC50 in the experiment with HeLa is > 20 µM; in the experiment with 4T1 it was 10.8 µM; in the experiment with A549, > 20 µM.

For the compound `COc1cc2cc(Cn3cc(COc4ccc5c(c4)OCO5)nn3)c3cc(OC)c(OC)cc3c2cc1OC`, the half-inhibitory concentration (IC50) turned out to be 18.1 µM with BT-549; 9.5 µM with HGC-27; 12.6 µM with MDA-MB-231; 13.2 µM with PC-3; 16.7 µM with DU-145; 18.9 µM in the experiment with MDA-MB-453. Also, the IC50 was > 20 µM in the experiment with HeLa, 6.5 µM in the experiment on 4T1 and 14.5 µM with A549.

For the compound `COc1cc2cc(Cn3cc(CO)nn3)c3cc(OC)c(OC)cc3c2cc1OC`, the IC50 in the experiment on BT-549 was 8.2 µM; in the experiment on HGC-27, > 20 µM; in the experiment on MDA-MB-231, 6.8 µM; with PC-3 it was > 20 µM; with DU-145, > 20 µM; in the experiment on MDA-MB-453, 13.5 µM. Also, the results for the IC50 in the experiment on HeLa, in the experiment on 4T1 and in the experiment on A549 were 18.3 µM, > 20 µM and > 20 µM, respectively.

Regarding `COc1cc2cc(Cn3cc(COc4ccc(Br)cc4)nn3)c3cc(OC)c(OC)cc3c2cc1OC`, the IC50 with BT-549 was > 20 µM; with HGC-27, 3.9 µM; in the experiment on MDA-MB-231, > 20 µM; with PC-3 it was > 20 µM; with DU-145 it was > 20 µM; with MDA-MB-453, > 20 µM. Moreover, the IC50 with HeLa was 3.8 µM; in the experiment on 4T1 it was > 20 µM; in the experiment with A549, > 20 µM.

In the experiment with MDA-MB-231, `COc1ccc2c3c(c4cc(OC)c(OC)cc4c2c1)C[C@H]1CCCN1C3` [(-)-ANTOFINE] came in with an IC50 of 0.012 µM.

Take `C=CCc1ccc(OCc2cn(Cc3cc4cc(OC)c(OC)cc4c4cc(OC)c(OC)cc34)nn2)c(OC)c1`: the half-inhibitory concentration (IC50) in the experiment with BT-549 is > 20 µM; in the experiment on HGC-27 it was 7.6 µM; in the experiment on MDA-MB-231, > 20 µM; in the experiment with PC-3, > 20 µM; with DU-145, > 20 µM; with MDA-MB-453, > 20 µM. Further, the IC50 in the experiment with HeLa was 7.12 µM; in the experiment on 4T1, 7.3 µM; in the experiment with A549, > 20 µM.

As for `COc1cc2cc(Cn3cc(COc4ccccc4OC)nn3)c3cc(OC)c(OC)cc3c2cc1OC`, the IC50 in the experiment on BT-549 was > 20 µM; in the experiment with HGC-27, 9.1 µM; in the experiment on MDA-MB-231 it was > 20 µM; with PC-3 it was > 20 µM; in the experiment with DU-145, > 20 µM; in the experiment on MDA-MB-453, > 20 µM. The IC50 with HeLa is 11.2 µM; in the experiment on 4T1 it was > 20 µM; with A549 it was > 20 µM.

For the compound `COc1cc2cc(Cn3cc(CCO)nn3)c3cc(OC)c(OC)cc3c2cc1OC`, the IC50 in the experiment with BT-549 was > 20 µM; in the experiment on HGC-27 it was 14.2 µM; in the experiment on MDA-MB-231, > 20 µM; with PC-3, > 20 µM; in the experiment on DU-145, > 20 µM; in the experiment on MDA-MB-453, > 20 µM. The IC50 was 17.2 µM in the experiment with HeLa, > 20 µM in the experiment on 4T1 and > 20 µM in the experiment with A549.

`COc1cc2cc(Cn3cc(COc4c(Br)cccc4Br)nn3)c3cc(OC)c(OC)cc3c2cc1OC`: the IC50 in the experiment with BT-549 was > 20 µM; with HGC-27 it was 3.6 µM; in the experiment on MDA-MB-231 it was > 20 µM; with PC-3, 14.1 µM; in the experiment on DU-145 it was > 20 µM; with MDA-MB-453, > 20 µM. The IC50 is 5.15 µM in the experiment on HeLa, 7.4 µM with 4T1 and > 20 µM in the experiment on A549.

`COc1cc2cc(Cn3cc(COc4c(C)cc(C)cc4C)nn3)c3cc(OC)c(OC)cc3c2cc1OC`: the concentration for half-maximal inhibition (IC50) with BT-549 was 12.4 µM; in the experiment with HGC-27 it was > 20 µM; with MDA-MB-231, > 20 µM; with PC-3, > 20 µM; in the experiment with DU-145, > 20 µM; with MDA-MB-453, 12.6 µM. Further, the concentration for half-maximal inhibition (IC50) in the experiment on HeLa is 17.6 µM; in the experiment on 4T1 it was 6.2 µM; with A549 it was > 20 µM.

In the case of `COc1cc2cc(Cn3cc(CN4C(=O)c5ccc(C)cc5C4=O)nn3)c3cc(OC)c(OC)cc3c2cc1OC`, in the experiment filed under Bos taurus, the outcome was Active. Further, the IC50 with BT-549 came to 3.9 µM; in the experiment on HGC-27 it was 3.5 µM; with MDA-MB-231, 4.6 µM; in the experiment on PC-3, 7.12 µM; in the experiment on DU-145, 1.87 µM; in the experiment on MDA-MB-453, 6.5 µM. The IC50 in the experiment with HeLa is 2.7 µM; in the experiment on 4T1 it was 10 µM; in the experiment on A549 it was 12.3 µM.
